A word on the EC50: it is the concentration needed to bring the measured effect to its halfway point. In general, IC50 refers to the point on the concentration scale where inhibition reaches its midpoint.

Results on 34 molecules are retold here after ChEMBL document CHEMBL3352195, “14,15-Epoxyeicosa-5,8,11-trienoic Acid (14,15-EET) surrogates: carboxylate modifications” (J Med Chem, 2014).

A short description of assay [1]: Vasorelaxant activity in bovine coronary artery assessed as reduction of U46619-induced contraction at 10 uM. Format: functional, Bos taurus. The arrangement: scale not given: the % may be the effect or the level left. In outline:
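Precontracted bovine coronary artery rings were exposed to test agent at 10 μM. Relaxation is expressed as a percentage relative to a 14,15-EET control run in the same preparation. Bioassay determinations n = 3−5.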

Assay [2] in a line: Vasorelaxant activity in bovine coronary artery assessed as reduction of U46619-induced contraction. The class given is functional, tissue-based, Bos taurus. The procedure, abridged:
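Bovine coronary artery rings, precontracted, exposed to compound to obtain a concentration–response for relaxation. The value is the EC50 for vasorelaxation. Bioassay determinations n = 3−5.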

Assay [3] addresses T1, Bifunctional epoxide hydrolase 2 (Homo sapiens, UniProt P34913).
T1 sequence (P34913 whole entry): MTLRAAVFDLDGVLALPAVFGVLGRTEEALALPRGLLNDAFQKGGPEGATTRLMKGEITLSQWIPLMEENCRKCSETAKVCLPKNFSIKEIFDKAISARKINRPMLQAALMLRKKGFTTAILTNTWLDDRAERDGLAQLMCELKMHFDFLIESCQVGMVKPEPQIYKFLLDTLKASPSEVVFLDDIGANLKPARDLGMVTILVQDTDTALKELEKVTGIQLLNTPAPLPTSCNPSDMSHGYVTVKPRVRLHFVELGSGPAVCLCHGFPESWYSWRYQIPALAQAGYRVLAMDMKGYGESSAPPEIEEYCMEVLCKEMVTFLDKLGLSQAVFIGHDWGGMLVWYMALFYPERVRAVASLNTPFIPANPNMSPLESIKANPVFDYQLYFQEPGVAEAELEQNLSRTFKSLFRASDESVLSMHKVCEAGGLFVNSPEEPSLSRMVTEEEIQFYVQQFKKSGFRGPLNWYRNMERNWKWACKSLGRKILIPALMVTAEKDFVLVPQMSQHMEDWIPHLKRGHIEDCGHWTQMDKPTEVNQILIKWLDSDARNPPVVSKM
The assay is described as follows: Inhibition of recombinant human sEH using CMNPC substrate by fluoresecent-based assay.

SMILES strings stand for the structures.

In the case of `CCCCCC1OC1C/C=C\C/C=C\C/C=C\CCCC(=O)O` (stereo not drawn), in assay [1], the Activity worked out at 85%. For the same molecule, the concentration for a half-maximal effect (EC50) in assay [2] was found to be 2200 nM.
`CCCCCCC(=O)N(CCCC/C=C\CCCCCCC(=O)OCCOCCOCCO)C(C)C`: in assay [1], the Activity came to 86%. Further, in assay [2], the EC50 was found to be 2900 nM. Further, in assay [3], the IC50 was > 500 nM.
Take `CCCCCNC(=O)NCCCC/C=C\CCCCCCC(=O)OCCOCCOCCO`: in assay [1], the Activity is 72%. Further, the EC50 in assay [2] was 5100 nM.
In the case of `CCCCNC(=O)C(=O)NCCCC/C=C\CCCCCCC(=O)OCCOCCOCCO`, the Activity in assay [1] came out at 104%. For the same molecule, the EC50 in assay [2] turned out to be 1500 nM. In addition, the IC50 in assay [3] is > 500 nM.
On to `CCCCCCC(=O)N(CCCC/C=C\CCCCCCC(=O)NCC(=O)O)C(C)C`, for which the Activity in assay [1] was 95%. Moreover, in assay [2], the concentration for a half-maximal effect (EC50) came out at 1900 nM. Besides, the IC50 in assay [3] is > 500 nM.
The like results for `CCCCCN(C)C(=O)N(C)CCCC/C=C\CCCCCCC(=O)NCC(=O)O` were, in that order, 92%, 2750 nM and > 500 nM.
Take `CCCCCNC(=O)NCCCC/C=C\CCCCCCC(=O)N[C@@H](CC(=O)[O-])C(=O)[O-].[Na+].[Na+]`: the Activity in assay [1] is on record as 91%. For the same molecule, the EC50 in assay [2] was 1600 nM.
The like results for `CCCCCNC(=O)NCCCC/C=C\CCCCCCC(=O)NS(=O)(=O)c1ccccc1` were, in that order, 73% and 6000 nM.
Turning to `CCCCCNC(=O)NCCCC/C=C\CCCCCCC(=O)NS(C)(=O)=O`, the Activity in assay [1] is listed as 61%. Besides, the EC50 in assay [2] was 6700 nM.
For `CCCCCNC(=O)NCCCC/C=C\CCCCCNS(=O)(=O)c1ccccc1`, the EC50 in assay [2] came to 3400 nM.
For the molecule `CCCCCNC(=O)NCCCC/C=C\CCCCCCP(=O)([O-])[O-].[Na+].[Na+]`, in assay [1], the Activity worked out at 71%. Also, the EC50 in assay [2] was > 10000 nM.
For `CCCCCNC(=O)NCCCC/C=C\CCCCCCS(=O)(=O)[O-].[Na+]`, in that order: 63% and 7600 nM.
For the molecule `CCCCCNC(=O)NCCCC/C=C\CCCCCSc1ccccc1O`, in assay [2], the EC50 was > 10000 nM.
The same measure, in the same setting: the same measure for `CCCCCNC(=O)NCCCC/C=C\CCCCCS(=O)(=O)c1ccccc1O`: 5000 nM; for `CCCCCNC(=O)NCCCC/C=C\CCCCCSc1nnn[nH]1`: 3700 nM; for `CCCCCNC(=O)NCCCC/C=C\CCCCCSc1ncn[nH]1`: 9800 nM.
The same measure, in the same setting: the same measure for `CCCCCNC(=O)NCCCC/C=C\CCCCC[S+]([O-])c1ncn[nH]1` (stereo not drawn): 3500 nM; for `CCCCCNC(=O)NCCCC/C=C\CCCCCS(=O)(=O)c1ncn[nH]1`: 3100 nM.
For the molecule `CCCCCCC(=O)N(CCCC/C=C\CCCCCCc1nnn[nH]1)C(C)C`, in assay [1], the Activity came to 74%. Moreover, the EC50 in assay [2] came out at 1000 nM. Besides, in assay [3], the 50% inhibitory concentration (IC50) was > 500 nM.
As to `CCCCCNC(=O)NCCCC/C=C\CCCCCCc1nnn[nH]1`, the Activity in assay [1] came out at 119%. Further, in assay [2], the EC50 is 180 nM.
As for `CCCCCNC(=O)NCCCC/C=C\CCCCCCCc1nnn[nH]1`, the Activity in assay [1] was 110%. Also, the EC50 in assay [2] came to 1100 nM.
Turning to `CCCCNC(=O)C(=O)NCCCC/C=C\CCCCCCc1nnn[nH]1`, in assay [1], the Activity came out at 96%. Besides, in assay [2], the 50% effective concentration (EC50) is 1700 nM. Further, the IC50 in assay [3] is > 500 nM.
Turning to `CCCCCNC(=O)NCCCC/C=C\CCCCCCc1noc(=O)[nH]1`, in assay [1], the Activity is given as 89%. In addition, in assay [2], the EC50 was 1100 nM.
Consider `CCCCCNC(=O)NCCCC/C=C\CCCCCCC1=NOS(=O)N1` (stereo not drawn), for which, in assay [1], the Activity worked out at 109%. Besides, the EC50 in assay [2] amounted to 340 nM.
Take `CCCCCCC(=O)N(CCCC/C=C\CCCCCCC1=NOS(=O)N1)C(C)C` (stereo not drawn): the Activity in assay [1] is recorded as 109%. Also, the EC50 in assay [2] is 320 nM. Moreover, in assay [3], the IC50 was > 500 nM.
The like results for `CCCCNC(=O)C(=O)NCCCC/C=C\CCCCCCc1noc(=S)[nH]1` were, in that order, 116%, 360 nM and > 500 nM.
For the molecule `CCCCCNC(=O)NCCCC/C=C\CCCCCCc1noc(=S)[nH]1`, the Activity in assay [1] was determined as 93%. In addition, the EC50 in assay [2] was 3300 nM.
The like results for `CCCCCNC(=O)NCCCC/C=C\CCCCCCc1nsc(=O)[nH]1` were, in that order, 54% and 2400 nM.
As for `CCCCCNC(=O)NCCCC/C=C\CCCCCC1SC(=O)NC1=O` (stereo not drawn), in assay [2], the EC50 was > 10000 nM.
Still for that read-out and setting: the same measure for `CCCCCNC(=O)NCCCC/C=C\CCOc1cccc2sc(NC(C)=O)nc12`: 3300 nM.
Turning to `CCCCCCC(=O)N(CCCCCOc1cccc2sc(NC(C)=O)nc12)C(C)C`, the Activity in assay [1] was determined as 96%. In addition, the concentration for half-maximal inhibition (IC50) in assay [3] is > 500 nM.
Turning to `CCCCCNC(=O)NCCCCCOc1cccc2sc(NC(C)=O)nc12`, in assay [1], the Activity worked out at 73%. In assay [2], the EC50 came to 900 nM. Moreover, in assay [3], the IC50 was > 500 nM.
For `CCCCNC(=O)C(=O)NCCCCCOc1cccc2sc(NC(C)=O)nc12`, in that order: 96%, 2400 nM and > 500 nM.
In the case of `CCCCCNC(=O)NCCCC/C=C\CCCCOCC(=O)O`, the Activity in assay [1] amounted to 49%.
